We go through ten molecules from ChEMBL document CHEMBL4414558, “Dehydroabietylamine Ureas and Thioureas as Tyrosyl-DNA Phosphodiesterase 1 Inhibitors That Enhance the Antitumor Effect of Temozolomide on Glioblastoma Cells” (J Nat Prod, 2019).

The subject of assay [1] is U-87 MG. Briefly: Cytotoxicity activity against human U87MG cells assessed as reduction in cell viability incubated for 72 hrs by MTT assay. It counts as cell-based, U-87MG ATCC.
Assay [2] concerns U-937. Briefly: Cytotoxicity activity against human U937 cells assessed as reduction in cell viability incubated for 72 hrs by MTT assay. It counts as cell-based. Conditions: U-937, 72 h. In general terms: Tetrazolium assays rely on reduction of a dye to a coloured formazan, in cell work by metabolically active cells.
Assay [3] concerns the target Tyrosyl-DNA phosphodiesterase 1 (Homo sapiens, UniProt Q9NUW8). Briefly: Inhibition of recombinant TDP1 (unknown origin) using 5'-(5,6 FAM-aac gtc agg gtc ttc c-BHQ1)-3' as substrate measured every 55 secs for 8 mins by fluorescence based assay. The method in brief: (§1)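 Purified TDP1, either wild-type or the H493R mutant, tested against the fluorogenic substrate. The IC50 is the compound concentration that cuts enzyme activity by 50%.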

For assay [4], the target named is Poly [ADP-ribose] polymerase 2 (Homo sapiens) (UniProt Q9UGN5). Briefly: Inhibition of PARP2 (unknown origin) assessed as residual activity at 100 uM relative to control.
Sequence of Poly [ADP-ribose] polymerase 2 (Homo sapiens) (Q9UGN5 whole entry): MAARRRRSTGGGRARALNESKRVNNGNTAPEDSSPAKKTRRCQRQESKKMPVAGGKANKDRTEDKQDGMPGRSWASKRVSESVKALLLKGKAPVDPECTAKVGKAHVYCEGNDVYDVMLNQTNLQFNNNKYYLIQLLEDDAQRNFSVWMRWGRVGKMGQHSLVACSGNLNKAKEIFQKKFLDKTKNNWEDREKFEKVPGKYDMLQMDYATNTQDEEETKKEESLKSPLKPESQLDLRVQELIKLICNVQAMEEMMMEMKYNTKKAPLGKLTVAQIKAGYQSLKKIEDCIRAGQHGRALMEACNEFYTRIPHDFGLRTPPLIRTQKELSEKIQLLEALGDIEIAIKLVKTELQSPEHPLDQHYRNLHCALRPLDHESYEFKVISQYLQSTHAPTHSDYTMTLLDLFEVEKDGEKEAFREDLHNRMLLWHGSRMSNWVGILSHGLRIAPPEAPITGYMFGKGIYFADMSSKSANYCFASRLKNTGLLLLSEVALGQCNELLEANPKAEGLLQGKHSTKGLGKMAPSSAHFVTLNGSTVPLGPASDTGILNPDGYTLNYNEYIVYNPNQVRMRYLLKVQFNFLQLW
Assay [5] has as its target Tyrosyl-DNA phosphodiesterase 1 (Homo sapiens, UniProt Q9NUW8, H493R). Briefly: Inhibition of recombinant TDP1 H493R mutant (unknown origin) using 5'-(5,6 FAM-aac gtc agg gtc ttc c-BHQ1)-3' as substrate measured every 55 secs for 8 mins by fluorescence based assay. The method in brief:
as §1

The nature of assay [6]: Cytotoxicity activity against human MDA-MB cells assessed as reduction in cell viability incubated for 72 hrs by MTT assay. In kind it is cell-based.
Assay [7] relates to T98G. Briefly: Cytotoxicity activity against human T98G cells assessed as reduction in cell viability incubated for 72 hrs by MTT assay. In kind it is cell-based.
The nature of assay [8]: Cytotoxicity activity against human SK-MEL-8 cells assessed as reduction in cell viability incubated for 72 hrs by MTT assay. In kind it is cell-based.
Assay [9] concerns the target Poly [ADP-ribose] polymerase 1 (Homo sapiens) (UniProt P09874). Briefly: Inhibition of PARP1 (unknown origin) assessed as residual activity at 100 uM relative to control.
For assay [10], the system named is SNB-19. Briefly: Cytotoxicity activity against human SNB19 cells assessed as reduction in cell viability incubated for 72 hrs by MTT assay. In kind it is cell-based. The note with it: SNB-19, 72 h.
Assay [11] deals with A549. Briefly: Cytotoxicity activity against human A549 cells assessed as reduction in cell viability incubated for 72 hrs by MTT assay. It counts as cell-based. Conditions: A549, 72 h.
The subject of assay [12] is U-87 MG. Briefly: Potentiation of TMZ-induced cytotoxicity against human U87MG cells assessed as combination index at 100 uM incubated for 72 hrs in presence of 2000 uM TMZ by MTT assay. In kind it is functional, U-87MG ATCC.
Assay [13] concerns SNB-19. Briefly: Potentiation of TMZ-induced cytotoxicity against human SNB19 cells assessed as combination index at 75 uM incubated for 72 hrs in presence of 2000 uM TMZ by MTT assay. It counts as functional.
Assay [14] deals with SNB-19. Briefly: Potentiation of TMZ-induced cytotoxicity against human SNB19 cells assessed as cell viability at 75 uM incubated for 72 hrs in presence of 2000 uM TMZ by MTT assay (Rvb =100%). In kind it is functional.
Assay [15] has as its system MCF7. Briefly: Cytotoxicity activity against human MCF7 cells assessed as reduction in cell viability incubated for 72 hrs by MTT assay. In kind it is cell-based. The note with it: MCF7, 72 h.
In assay [16] the test system is U-87 MG. Briefly: Potentiation of TMZ-induced cytotoxicity against human U87MG cells assessed as cell viability at 100 uM incubated for 72 hrs in presence of 2500 uM TMZ by MTT assay (reference value: 100%). In kind it is functional, U-87MG ATCC.
The test system of assay [17] is SNB-19. Briefly: Potentiation of TMZ-induced cytotoxicity against human SNB19 cells assessed as cell viability at 100 uM incubated for 72 hrs in presence of 1250 uM TMZ by MTT assay (Rvb =100%). It counts as functional.
Assay [18] concerns SNB-19. Briefly: Potentiation of TMZ-induced cytotoxicity against human SNB19 cells assessed as reduction in cell viability at 75 uM incubated for 72 hrs in presence of 2000 uM TMZ by MTT assay relative to TMZ alone. In kind it is functional.
Assay [19] relates to U-87 MG. Briefly: Potentiation of TMZ-induced cytotoxicity against human U87MG cells assessed as reduction in cell viability at 100 uM incubated for 72 hrs in presence of 2500 uM TMZ by MTT assay relative to TMZ alone. It counts as functional, U-87MG ATCC.
In assay [20] the test system is WI-38. Briefly: Cytotoxicity activity against human WI38 cells assessed as reduction in cell viability incubated for 72 hrs by MTT assay. In kind it is cell-based. Conditions: WI-38, 72 h.
For assay [21], the system named is SNB-19. Briefly: Potentiation of TMZ-induced cytotoxicity against human SNB19 cells assessed as combination index at 100 uM incubated for 72 hrs in presence of 1250 uM TMZ by MTT assay. It counts as functional.
The subject of assay [22] is U-87 MG. Briefly: Potentiation of TMZ-induced cytotoxicity against human U87MG cells assessed as cell viability at 100 uM incubated for 72 hrs in presence of 2000 uM TMZ by MTT assay (reference value: 100%). It counts as functional, U-87MG ATCC.
The test system of assay [23] is U-87 MG. Briefly: Potentiation of TMZ-induced cytotoxicity against human U87MG cells assessed as combination index at 100 uM incubated for 72 hrs in presence of 2500 uM TMZ by MTT assay. In kind it is functional, U-87MG ATCC.

One may read the IC50 as the concentration needed to halve the response being measured.

Molecules are shown by their SMILES. Bounds are passed on as bounds.

Sequence of Tyrosyl-DNA phosphodiesterase 1 (Homo sapiens, UniProt Q9NUW8, H493R) (Q9NUW8 whole entry H493R): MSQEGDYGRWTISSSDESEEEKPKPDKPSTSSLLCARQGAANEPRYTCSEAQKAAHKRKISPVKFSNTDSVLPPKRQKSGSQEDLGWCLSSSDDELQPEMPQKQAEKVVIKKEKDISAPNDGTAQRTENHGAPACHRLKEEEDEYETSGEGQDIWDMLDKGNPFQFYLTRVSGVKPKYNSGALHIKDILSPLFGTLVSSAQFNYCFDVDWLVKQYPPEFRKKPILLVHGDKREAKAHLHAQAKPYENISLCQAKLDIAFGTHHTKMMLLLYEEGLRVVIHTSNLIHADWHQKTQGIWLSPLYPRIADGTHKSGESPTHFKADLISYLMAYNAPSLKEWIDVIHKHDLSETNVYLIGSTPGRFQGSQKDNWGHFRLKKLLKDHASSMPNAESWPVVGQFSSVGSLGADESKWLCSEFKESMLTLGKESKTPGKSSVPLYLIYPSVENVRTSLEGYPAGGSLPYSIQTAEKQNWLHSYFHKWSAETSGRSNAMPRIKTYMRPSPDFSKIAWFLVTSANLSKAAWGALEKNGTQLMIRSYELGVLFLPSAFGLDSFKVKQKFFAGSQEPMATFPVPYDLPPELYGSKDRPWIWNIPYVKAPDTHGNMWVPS
Sequence of Tyrosyl-DNA phosphodiesterase 1 (Homo sapiens, UniProt Q9NUW8) (Q9NUW8 whole entry): as the sequence (Q9NUW8 whole entry H493R) above, with R493H counted along it
Sequence of Poly [ADP-ribose] polymerase 1 (Homo sapiens) (P09874 whole entry): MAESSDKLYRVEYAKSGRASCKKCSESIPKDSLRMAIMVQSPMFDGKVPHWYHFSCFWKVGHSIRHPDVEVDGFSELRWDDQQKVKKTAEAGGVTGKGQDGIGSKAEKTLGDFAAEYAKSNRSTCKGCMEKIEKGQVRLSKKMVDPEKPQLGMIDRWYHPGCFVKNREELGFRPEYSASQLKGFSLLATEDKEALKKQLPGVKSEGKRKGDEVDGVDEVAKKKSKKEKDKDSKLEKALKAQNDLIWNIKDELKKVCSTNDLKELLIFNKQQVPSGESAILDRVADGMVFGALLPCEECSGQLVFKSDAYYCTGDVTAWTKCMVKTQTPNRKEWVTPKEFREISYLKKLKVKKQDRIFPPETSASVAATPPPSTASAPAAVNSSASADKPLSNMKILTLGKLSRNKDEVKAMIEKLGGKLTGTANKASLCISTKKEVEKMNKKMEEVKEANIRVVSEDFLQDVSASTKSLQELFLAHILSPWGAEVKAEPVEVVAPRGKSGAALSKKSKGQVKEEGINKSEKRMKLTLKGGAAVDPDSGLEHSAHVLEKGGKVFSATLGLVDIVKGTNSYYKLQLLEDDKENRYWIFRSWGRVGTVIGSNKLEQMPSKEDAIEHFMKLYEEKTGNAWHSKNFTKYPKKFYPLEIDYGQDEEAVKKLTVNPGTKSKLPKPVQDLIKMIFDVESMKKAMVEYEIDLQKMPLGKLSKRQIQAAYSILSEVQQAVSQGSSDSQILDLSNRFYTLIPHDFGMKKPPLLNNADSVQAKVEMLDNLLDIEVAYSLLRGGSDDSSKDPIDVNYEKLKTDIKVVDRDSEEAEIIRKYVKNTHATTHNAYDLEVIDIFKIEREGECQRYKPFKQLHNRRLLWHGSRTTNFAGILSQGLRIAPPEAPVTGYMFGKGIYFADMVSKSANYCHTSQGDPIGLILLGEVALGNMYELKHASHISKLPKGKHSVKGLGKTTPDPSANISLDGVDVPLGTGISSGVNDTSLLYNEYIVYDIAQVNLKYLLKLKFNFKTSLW

For the molecule `CCNC(=S)NC[C@]1(C)CCC[C@]2(C)c3ccc(C(C)C)cc3CC[C@@H]12`, the IC50 in assay [1] was more than 100 µM; in assay [2], 18.7 µM; in [3], 2.3 µM; in assay [5], more than 50 µM; in [6], more than 100 µM; in assay [7] it was more than 100 µM. The figures for the half-maximal inhibitory concentration (IC50) in [8], in [10] and in [11] were more than 100 µM, less than 10 µM and more than 100 µM, respectively. Also, the Activity in assay [4] is 116%; in assay [9], 100%.

Regarding `CC(C)c1ccc2c(c1)CC[C@H]1[C@](C)(CNC(=O)NCC3(C)CC(NC(=O)NC[C@]4(C)CCC[C@]5(C)c6ccc(C(C)C)cc6CC[C@@H]45)CC(C)(C)C3)CCC[C@]21C` (some centres not stated), the CI is 1.7 in assay [12], 0.34 in [13], 0.97 in [21] and 0.77 in assay [23]. In addition, the 50% inhibitory concentration (IC50) in [1] is more than 100 µM; in [2], more than 100 µM; in [3], 0.09 µM; in assay [15], more than 100 µM; in assay [5] it was 5.4 µM; in [6], more than 100 µM. Besides, the IC50 in assay [7], in assay [8], in assay [10], in [20] and in assay [11] was more than 100 µM each time. Also, the Activity was determined as 94% in assay [4]; 89% in [14]; 90.9% in [16]; 97.3% in [17]; 92% in assay [9]; 109.2% in [22]. For the same molecule, the “fold change (FC)” value in assay [18] and in assay [19] was 1.1 each time.

Consider `Cc1ccc(NC(=O)NC[C@]2(C)CCC[C@]3(C)c4ccc(C(C)C)cc4CC[C@@H]23)cc1NC(=O)NC[C@]1(C)CCC[C@]2(C)c3ccc(C(C)C)cc3CC[C@@H]12`, for which the CI in assay [12] was determined as 1.03; in [13], 0.27; in assay [21], 0.99; in [23] it was 0.63. Also, the half-inhibitory concentration (IC50) in assay [1] was more than 100 µM; in assay [2], more than 100 µM; in [3], 0.11 µM; in assay [15] it was more than 100 µM; in assay [5], 5.4 µM; in [6], more than 100 µM. Also, the IC50 in [7], in [8], in [10], in [20] and in assay [11] was more than 100 µM each time. In addition, the Activity stood at 135% in [4]; 84.4% in [14]; 82.1% in assay [16]; 99.5% in [17]; 83% in assay [9]; 100.7% in assay [22]. The “fold change (FC)” value in assay [18] and in [19] was 1.2 each time.

As to `C=CCNC(=S)NC[C@]1(C)CCC[C@]2(C)c3ccc(C(C)C)cc3CC[C@@H]12`, the half-maximal inhibitory concentration (IC50) is more than 100 µM in [1]; 22.2 µM in [2]; 0.57 µM in assay [3]; 10 µM in assay [15]; more than 50 µM in assay [5]; more than 100 µM in assay [6]. Also, the concentration for half-maximal inhibition (IC50) in assay [7] was more than 100 µM; in assay [8], more than 100 µM; in [10], less than 10 µM; in assay [20], 50 µM; in assay [11], 100 µM. The results for the Activity in [4] and in assay [9] were 98% and 104%, respectively.

For the molecule `CCNC(=O)NC[C@]1(C)CCC[C@]2(C)c3ccc(C(C)C)cc3CC[C@@H]12`, the IC50 in assay [1] was more than 100 µM; in assay [2], 34.8 µM; in assay [3], 3.7 µM; in assay [5], more than 50 µM; in assay [6] it was more than 100 µM; in assay [7] it was more than 100 µM. The IC50 was more than 100 µM in assay [8], less than 10 µM in assay [10] and more than 100 µM in assay [11]. For the same molecule, the values for the Activity in [4] and in assay [9] were 116% and 100%, respectively.

With `CNC(=S)NC[C@]1(C)CCC[C@]2(C)c3ccc(C(C)C)cc3CC[C@@H]12`, the half-maximal inhibitory concentration (IC50) was more than 100 µM in assay [1]; 16.8 µM in [2]; 1.49 µM in assay [3]; more than 50 µM in assay [5]; more than 100 µM in assay [6]; 73.3 µM in assay [7]. The concentration for half-maximal inhibition (IC50) was more than 100 µM in assay [8], less than 10 µM in assay [10] and 19.7 µM in assay [11]. Moreover, the values for the Activity in assay [4] and in assay [9] were 114% and 110%, respectively.

As to `CC(C)c1ccc2c(c1)CC[C@H]1[C@](C)(CNC(=O)NC3CCCCC3)CCC[C@]21C`, the half-inhibitory concentration (IC50) in assay [1] was more than 100 µM; in [2], more than 100 µM; in assay [3], 0.5 µM; in assay [15], more than 100 µM; in assay [5], 39.2 µM; in assay [6] it was more than 100 µM. The IC50 in assay [7] is more than 100 µM; in assay [8], more than 100 µM; in assay [10], less than 10 µM; in assay [20] it was 52 µM; in assay [11], more than 100 µM. Further, the Activity in assay [4] turned out to be 99%; in assay [9], 96%.

Turning to `CC(C)c1ccc2c(c1)CC[C@H]1[C@](C)(CNC(=O)Nc3ccccc3)CCC[C@]21C`, the IC50 was more than 100 µM in assay [1]; more than 100 µM in [2]; 0.95 µM in assay [3]; more than 100 µM in [15]; 24.1 µM in [5]; more than 100 µM in assay [6]. Besides, the concentration for half-maximal inhibition (IC50) in assay [7] is more than 100 µM; in assay [8] it was more than 100 µM; in assay [10] it was 17 µM; in [20], more than 100 µM; in assay [11] it was more than 100 µM. Moreover, the Activity is 129% in assay [4] and 106% in [9].

Consider `CC(C)c1ccc2c(c1)CC[C@H]1[C@](C)(CNC(=O)Nc3ccc(Cl)cc3)CCC[C@]21C`, for which the concentration for half-maximal inhibition (IC50) in assay [1] is more than 100 µM; in assay [2], 15 µM; in assay [3], 0.28 µM; in [15], 52 µM; in assay [5], 34.1 µM; in [6] it was more than 100 µM. For the same molecule, the 50% inhibitory concentration (IC50) is 21.2 µM in [7]; more than 100 µM in assay [8]; less than 10 µM in assay [10]; more than 100 µM in assay [20]; more than 100 µM in [11]. The Activity in assay [4] and in assay [9] was 93% throughout.

As for `CC(C)c1ccc2c(c1)CC[C@H]1[C@](C)(CNC(=S)Nc3ccccc3)CCC[C@]21C`, the half-inhibitory concentration (IC50) in assay [1] was more than 100 µM; in assay [2], more than 100 µM; in assay [3] it was 0.71 µM; in assay [15] it was 26 µM; in assay [5], 19.9 µM; in assay [6], more than 100 µM. The half-inhibitory concentration (IC50) in assay [8] is more than 100 µM; in assay [20], 70 µM; in assay [11], more than 100 µM. In addition, the Activity in assay [4] came out at 116%; in assay [9] it was 98%.
